Measurements reported in ChEMBL document CHEMBL1131493, “Inhibitors of farnesyl protein transferase. 4-Amido, 4-carbamoyl, and 4-carboxamido derivatives of 1-(8-chloro-6,11-dihydro-5H-benzo[5,6]- cyclohepta[1,2-b]pyridin-11-yl)piperazine and 1-(3-bromo-8-chloro-6,11- dihydro-5H-benzo[5,6]cyclohepta[1,2-b]pyridin-11-yl)piperazine” (J Med Chem, 1998).

Tests used:
[1] = biological target: T1, Protein farnesyltransferase (Homo sapiens, UniProt P49354+P49356); assay: In vitro inhibition of farnesyltransferase farnesylation of the H-ras oncogene; assay type: protein-complex assay; parameters: Inhibition: concentration or dose not given beside the values
[2] = biological target: geranylgeranyltransferase type-I (Rattus norvegicus, UniProt P53610+Q04631); assay: Inhibition of rat Geranylgeranyl transferase (GGPT); assay type: protein-complex assay
[3] = biological target: T1, Protein farnesyltransferase; assay: Inhibition of Farnesyltransferase from Ras-CVLS or Ras-CVLL in Cos-7 monkey kidney cells; assay type: cell-based, Chlorocebus aethiops
[4] = test system: Mus musculus; assay: In vivo antitumor efficacy after peroral dose of 25 mg/kg in mice expressed as duration for which compound was present above IC50; assay type: ADME, organism-based; parameters: dose 25 mg/kg, route oral; details: po
Outline: (§1)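 Serum pharmacokinetics in nude mice or cynomolgus monkeys after oral (po) or iv dosing. Compounds were given as hydrochloride salts in 20% HPβCD unless otherwise noted. Other formulations were the hydrochloride salt in saline, the micronized free base in 20% HPβCD or corn oil (po) with saline for iv, or the hydrochloride salt in 0.4% methyl cellulose (po).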

[5] = In vivo antitumor efficacy in nude mice by injecting a dose of 25 mg/kg, as HCl salt in saline solution, iv and the total drug exposure was determined. (0-24hr); assay type: ADME, organism-based; parameters: time < 24 hr, dose 25 mg/kg, route intravenous; details: mouse
[6] = Maximal plasma concentration in nude mice after 25 mg/kg oral dose; assay type: ADME, organism-based; parameters: dose 25 mg/kg, route oral; details: mouse; outline: as §1
[7] = In vivo antitumor efficacy in nude mice by injecting a dose of 25 mg/kg iv and serum half-life was determined; assay type: ADME, organism-based; parameters: dose 25 mg/kg, route intravenous; details: mouse; outline: as §1
[8] = In vivo antitumor efficacy in nude mice 0-24 hr after peroral dose of 25 mg/kg expressed as Area under the curve; assay type: ADME, organism-based; parameters: time < 24 hr, dose 25 mg/kg, route oral; details: nude, mouse, po; outline: as §1
[9] = Oral bioavailability in mouse (nude) (dose of 25 mg/kg); assay type: ADME, organism-based; details: in vivo; outline: as §1

SMILES | IC50 [1] [µM] | IC50 [2] [µM] | IC50 [3] [µM] | other results
CN1CCC(NC(=O)N2CCN(C3c4ccc(Cl)cc4CCc4cc(Br)cnc43)CC2)CC1 (configuration not stated) | 0.041 | > 38 | 0.53 | 
O=C(CC1CCNCC1)N1CCN([C@@H]2c3ccc(Cl)cc3CCc3cc(Br)cnc32)CC1 | 0.087 |  | 0.56 | 
O=C(Oc1cccnc1)N1CCN([C@@H]2c3ccc(Cl)cc3CCc3cccnc32)CC1 | 1.28 |  | 6.9 | 
O=C(Oc1cccnc1)N1CCN(C2c3ccc(Cl)cc3CCc3cccnc32)CC1 (configuration not stated) | 0.5 |  | 3 | 
O=C(Nc1cccnc1)N1CCN(C2c3ccc(Cl)cc3CCc3cccnc32)CC1 (configuration not stated) |  | > 46 | 4.8 | 
CC(C)(C(=O)N1CCN(C2c3ccc(Cl)cc3CCc3cccnc32)CC1)c1cccnc1 (configuration not stated) |  |  | 6.1 | 
COCC[C@H]1CN(C2c3ccc(Cl)cc3CCc3cc(Br)cnc32)CCN1C(=O)CC1CCN(C(N)=O)CC1 (some centres not stated) | 0.092 |  | 1.7 | 
CN1CCC(CC(=O)N2CCN([C@H]3c4ccc(Cl)cc4CCc4cc(Br)cnc43)CC2)CC1 |  | > 38 |  | 
CC(=O)N1CCC(CC(=O)N2CCN([C@H]3c4ccc(Cl)cc4CCc4cccnc43)CC2)CC1 | 1.6 |  | 6.2 | 
O=C(Oc1cccnc1)N1CCN([C@H]2c3ccc(Cl)cc3CCc3cccnc32)CC1 | 0.82 |  | 3.9 | 
O=C(Cc1cc[n+]([O-])cc1)N1CCN([C@H]2c3ccc(Cl)cc3CCc3cccnc32)CC1 | 0.49 |  | 5 | Time above IC50 [4]: 4 h; AUC at 24 h [5]: 21500 ng·h/mL; Cmax [6]: 10 µM; half-life [7]: 0.8 h; AUC at 24 h [8]: 15500 ng·h/mL; bioavailability [9]: 72%
COCC[C@H]1CN(C2c3ccc(Cl)cc3CCc3cc(Br)cnc32)CCN1C(=O)Cc1cc[n+]([O-])cc1 (some centres not stated) | 0.034 |  | < 0.25 | Time above IC50 [4]: 7 h; Cmax [6]: 9 µM; AUC at 24 h [8]: 19900 ng·h/mL
O=C(Nc1cccnc1)N1CCN(C2c3ccc(Cl)cc3CCc3cc(Br)cnc32)CC1 (configuration not stated) | 0.21 | > 10 | 3.7 | 
CCCC[C@H]1CN(C2c3ccc(Cl)cc3CCc3cc(Br)cnc32)CCN1C(=O)CC1CCN(C(N)=O)CC1 (some centres not stated) | 0.027 |  | 0.6 | 
O=C(Oc1ccc[n+]([O-])c1)N1CCN(C2c3ccc(Cl)cc3CCc3cc(Br)cnc32)CC1 (configuration not stated) | 0.28 |  | 6 | 
CN1CCCC(CC(=O)N2CCN(C3c4ccc(Cl)cc4CCc4cccnc43)CC2)C1 (configuration not stated) | 1.19 |  | 2.4 | 
O=C(Cc1ccccn1)N1CCN(C2c3ccc(Cl)cc3CCc3cccnc32)CC1 (configuration not stated) |  | > 46 |  | 
O=C(Nc1ccccc1)N1CCN(C2c3ccc(Cl)cc3CCc3cccnc32)CC1 (configuration not stated) | 1.09 | > 40 |  | 
CC(=O)N1CCC(CC(=O)N2CCN(C3c4ccc(Cl)cc4CCc4cccnc43)CC2)CC1 (configuration not stated) | 0.87 |  | 2.7 | 
O=C(Cc1ccc(Br)cc1)N1CCN(C2c3ccc(Cl)cc3CCc3cccnc32)CC1 (configuration not stated) |  | > 50 | 5.1 | 

SMILES | IC50 [1] [µM] | IC50 [2] [µM] | IC50 [3] [µM] | other results
CCCC[C@H]1CN(C2c3ccc(Cl)cc3CCc3cc(Br)cnc32)CCN1C(=O)Cc1cc[n+]([O-])cc1 (some centres not stated) | 0.06 | > 34.2 | 0.63 | Time above IC50 [4]: 7 h; AUC at 24 h [5]: 91400 ng·h/mL; Cmax [6]: 11.5 µM; half-life [7]: 2 h; AUC at 24 h [8]: 43200 ng·h/mL; bioavailability [9]: 47%
CN1CCC(CC(=O)N2CCN(C3c4ccc(Cl)cc4CCc4c(Cl)ccnc43)CC2)CC1 (configuration not stated) | 0.45 |  | 5.7 | 
CCCNC(=O)N1CCC(CC(=O)N2CCN(C3c4ccc(Cl)cc4CCc4cc(Br)cnc43)CC2)CC1 (configuration not stated) | 0.1 | > 33 | 1.5 | 
CC(=O)N1CCC(C(=O)N2CCN([C@H]3c4ccc(Cl)cc4CCc4cccnc43)CC2)CC1 | 1.8 |  | 6.5 | 
N[C@@H](CO)C(=O)N1CCC(CC(=O)N2CCN(C3c4ccc(Cl)cc4CCc4cc(Br)cnc43)CC2)CC1 (some centres not stated) | 0.104 | > 33 | 1.05 | 
CN(C)c1ccc(CC(=O)N2CCN(C3c4ccc(Cl)cc4CCc4cccnc43)CC2)cc1 (configuration not stated) |  | 42 |  | 
CN1CCC(OC(=O)N2CCN(C3c4ccc(Cl)cc4CCc4cc(Br)cnc43)CC2)CC1 (configuration not stated) | 0.31 |  | > 5 | 
O=C(Cc1ccccc1)N1CCN(C2c3ccc(Cl)cc3CCc3cccnc32)CC1 (configuration not stated) |  |  | 12 | 
O=C(Cc1cccnc1)N1CCN(C2c3ccc(Cl)cc3CCc3cc(Br)cnc32)CC1 (configuration not stated) | 0.17 | > 10 | 0.85 | 
O=C(Nc1cccnc1)N1CCN([C@H]2c3ccc(Cl)cc3CCc3cccnc32)CC1 | 0.46 |  | 7.3 | 
O=C(Oc1ccccc1)N1CCN(C2c3ccc(Cl)cc3CCc3cccnc32)CC1 (configuration not stated) | 0.8 |  |  | 
NC(=O)N1CCC(CC(=O)N2CCN(C3c4ccc(Cl)cc4C=Cc4cc(Br)cnc43)CC2)CC1 (configuration not stated) | 0.045 |  |  | 
N[C@@H](CS)C(=O)N1CCN(C2c3ccc(Cl)cc3CCc3cc(Br)cnc32)CC1 (some centres not stated) | 2.1 |  |  | 
O=C(Cc1cc[n+]([O-])cc1)N1CCN(C2c3ccc(Cl)cc3CCc3cccnc32)CC1 (configuration not stated) | 0.74 |  |  | 
CCN1CCC(CC(=O)N2CCN(C3c4ccc(Cl)cc4CCc4cccnc43)CC2)CC1 (configuration not stated) | 1.27 |  |  | 
CN1CCC(CC(=O)N2CCN([C@@H]3c4ccc(Cl)cc4CCc4cc(Br)cnc43)CC2)CC1 |  | > 38 |  | 
CSCC[C@H](N)C(=O)N1CCC(CC(=O)N2CCN(C3c4ccc(Cl)cc4CCc4cccnc43)CC2)CC1 (some centres not stated) | 1.89 |  |  | 
O=C(C1CCCC2NCCCC21)N1CCN(C2c3ccc(Cl)cc3CCc3cc(Br)cnc32)CC1 (configuration not stated) |  |  |  | Inhibition [1]: 23%
CC(C)(C)NC(=O)N1CCC(CC(=O)N2CCN(C3c4ccc(Cl)cc4CCc4cc(Br)cnc43)CC2)CC1 (configuration not stated) | 0.108 |  |  | 
O=C(Cc1ccc[n+]([O-])c1)N1CCN(C2c3ccc(Cl)cc3CCc3ccc[n+]([O-])c32)CC1 (configuration not stated) | 3.8 |  | > 20 | 

Now from value to molecule, other results behind:

IC50 [1] [µM] | IC50 [2] [µM] | SMILES | IC50 [3] [µM] | other results
0.24 |  | O=C(Nc1ccc[n+]([O-])c1)N1CCN(C2c3ccc(Cl)cc3CCc3cc(Br)cnc32)CC1 (configuration not stated) | 3.6 | 
0.39 |  | CC(C)(C(=O)N1CCN(C2c3ccc(Cl)cc3CCc3cc(Br)cnc32)CC1)c1cc[n+]([O-])cc1 (configuration not stated) | 5 | 
 | > 50 | O=C(C(c1ccccc1)c1ccccc1)N1CCN(C2c3ccc(Cl)cc3CCc3cccnc32)CC1 (configuration not stated) |  | 
2.6 | > 50 | O=C(/C=C/c1cccnc1)N1CCN(C2c3ccc(Cl)cc3CCc3cccnc32)CC1 (configuration not stated) |  | 
0.21 |  | O=C(Nc1cc[n+]([O-])cc1)N1CCN(C2c3ccc(Cl)cc3CCc3cc(Br)cnc32)CC1 (configuration not stated) | 5.8 | 
0.3 |  | CC(C)(C(=O)N1CCN(C2c3ccc(Cl)cc3CCc3cc(Br)cnc32)CC1)c1cccnc1 (configuration not stated) | 0.9 | 
 | > 46 | O=C(Nc1ccccn1)N1CCN(C2c3ccc(Cl)cc3CCc3cccnc32)CC1 (configuration not stated) | 1.3 | 
 | > 40 | O=C(CN1C(=O)c2ccccc2C1=O)N1CCN(C2c3ccc(Cl)cc3CCc3cccnc32)CC1 (configuration not stated) |  | 
0.47 |  | CN1CCC(NC(=O)N2CCN(C3c4ccc(Cl)cc4CCc4cccnc43)CC2)CC1 (configuration not stated) |  | 
20.2 |  | CN(C)c1ccc(C(=O)N2CCN(C3c4ccc(Cl)cc4CCc4cccnc43)CC2)cc1 (configuration not stated) |  | 
7.4 |  | CC(C)(C)OC(=O)N1CCC(CC(=O)N2CCN(C3c4ccc(Cl)cc4CCc4cccnc43)CC2)CC1 (configuration not stated) |  | 
4.1 |  | O=C(NCc1ccccc1)N1CCN(C2c3ccc(Cl)cc3CCc3cccnc32)CC1 (configuration not stated) |  | 
1.24 | > 43 | CC(=O)C1CCC(C(=O)N2CCN(C3c4ccc(Cl)cc4CCc4cccnc43)CC2)CC1 (configuration not stated) | 4.9 | 
 | > 40 | O=C(Nc1ccncc1)N1CCN(C2c3ccc(Cl)cc3CCc3cccnc32)CC1 (configuration not stated) |  | 
0.66 |  | CN1CCCC(NC(=O)N2CCN(C3c4ccc(Cl)cc4CCc4cccnc43)CC2)C1 (configuration not stated) |  | 
1.25 |  | O=C(CC1CCNCC1)N1CCN(C2c3ccc(Cl)cc3CCc3cccnc32)CC1 (configuration not stated) |  | 
3.3 |  | CC(C)(C(=O)N1CCN(C2c3ccc(Cl)cc3CCc3cccnc32)CC1)c1ccccc1 (configuration not stated) |  | 
